The list is not random: actives were taken first. Their share in the collection is about 1.8%.
MC4R ag barr: MC4R agonists recruiting beta-arrestin, primary screen, cell-based, luminescence, agonist arm of biased-ligand search | Melanocortin receptor 4 (Homo sapiens), P32245 | U2OS MC4R beta-arrestin complementation; percent of melanotan II response, DMSO zero | activation, % at 8.9 µM | actives 0.98% (n = 360,000) | AID 540308, 2011;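 active = activation above a per-plate cutoff, the mean activation of sample wells on that plate plus 3 SD, cut at about 8% in these data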
TLR4 MyD88 comp: inhibitors of TLR4-MyD88 association in cells, primary screen, cell-based, HeLa CL3-4, BLA complementation, FRET ratio. Toll-like receptor 4 (Homo sapiens) + Myeloid differentiation primary response protein …. HeLa CL3-4 TLR4/MyD88 BLA complementation. inhibition, % at 8.4 µM. actives 0.18% (n = 200,000). AID 861, 2007; in the data active = inhibition above about 25%;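 also: 0% = vehicle and 100% = reference inhibitor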
TLR9-MyD88 block: inhibitors of TLR9-MyD88 association in cells, primary screen, cell-based, CHO, BLA complementation, fluorescence | Toll-like receptor 9 (Homo sapiens) + Myeloid differentiation primary response protein … | CCF4 FRET ratio | inhibition, % at 4.98 µM | actives 0.21% (n = 340,000) | AID 504734, 2011;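 active = inhibition above the mean over all tested compounds plus 3 SD, cut at about 21% in these data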;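 also: 0% = DMSO only wells and 100% = clavulanate BLA inhibitor control wells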
MC4R antagonist: MC4R antagonists of cAMP signaling, primary screen, cell-based, TR-FRET, antagonist arm of biased-ligand search; Melanocortin receptor 4 (Homo sapiens), P32245; MC4R-expressing cells, MTII-stimulated cAMP, LANCE TR-FRET; inhibition, % at 6.5 µM; actives 0.48% (n = 360,000); AID 540295, 2011;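 active = inhibition above its plate's cutoff, the mean of tested wells on that plate plus 3 SD, cut at about 29% in these data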;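 also: 0% = Melanotan II alone and 100% = Melanotan II plus saturating MCL0020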
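Test system: U2OS cells stably expressing human melanocortin 4 receptor (MC4R); also added: Melanotan II challenge; compound: 6.5 µM single dose; timing: 30-min compound preincubation, 1-h Melanotan II challenge, 1-h detection, room temperature; signal: Eu-cAMP/anti-cAMP TR-FRET, emission 671 nm; repeats: one well per compound, no replicates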
NOD2-RIPK2 inh: NOD2-RIPK2 binding disruptors in cells, primary screen, fluorescence, CHO cells, BLA complementation | CCF4 ratio | inhibition, % at 4.98 µM | actives 0.38% (n = 360,000) | AID 624267, 2012; in the data active = inhibition above about 21%;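 also: 0% = vehicle only and 100% = reference blocker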
Target sequence (O43353 whole entry, looked up): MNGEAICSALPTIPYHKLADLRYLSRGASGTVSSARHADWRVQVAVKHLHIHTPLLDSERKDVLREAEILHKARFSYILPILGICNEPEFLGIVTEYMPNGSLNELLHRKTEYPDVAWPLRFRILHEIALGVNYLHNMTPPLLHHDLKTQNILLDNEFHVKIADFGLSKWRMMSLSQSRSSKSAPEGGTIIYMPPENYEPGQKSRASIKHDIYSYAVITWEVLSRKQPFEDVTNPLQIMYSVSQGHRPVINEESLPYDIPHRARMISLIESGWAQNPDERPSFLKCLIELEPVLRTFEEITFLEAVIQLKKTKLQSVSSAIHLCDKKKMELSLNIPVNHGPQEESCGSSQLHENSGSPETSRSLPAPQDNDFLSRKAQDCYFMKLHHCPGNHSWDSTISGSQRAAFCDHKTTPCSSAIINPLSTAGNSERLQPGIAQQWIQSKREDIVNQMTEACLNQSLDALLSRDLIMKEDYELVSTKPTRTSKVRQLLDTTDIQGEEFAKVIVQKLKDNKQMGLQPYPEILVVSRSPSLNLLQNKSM
An asterisk follows results filed as active; · = no result shown; ! = a repeat was not active.

SMILES	MC4R ag barr	TLR4 MyD88 comp	TLR9-MyD88 block	MC4R antagonist	NOD2-RIPK2 inh
COc1ccc(-c2nn(-c3ccccc3)cc2C=O)cc1[N+](=O)[O-]	9.5*	·	-12	-4	3
CCOC(=O)C1CCCN(C(=O)c2cccc(C(F)(F)F)c2)CC1 (centres undefined)	-3	·	·	-4	-5
CCOc1ccc(C(=O)CCN2CCCCC2)cc1	-1	8	-6	28	10
CCCCCCCCCCS(=O)(=O)N/N=C/c1ccc(O)cc1	9.0*	0	0	2	-2
OC(c1ccccc1)c1nc(-c2cccc(C(F)(F)F)c2)cs1 (centres undefined)	9.5*	·	·	11	20
O=C(Nc1ccccc1-c1ccccc1)C(c1ccccc1)c1ccccc1	9.4*	-9	10	1	-2
Nc1ccccc1SCc1c(Cl)cccc1Cl	8.5*	·	-15	-4	0
CC(C)(C)OC(=O)N1CCC(NC(=O)c2[nH]cnc2C(=O)Nc2ccc(Br)cc2F)CC1	-1	·	-5	5	-5
C=CCn1c(SCC(=O)Nc2ccc(-c3nc4ccc(C)cc4s3)cc2)nnc1-c1ccccc1	38*	-5	0	-12	-2
Cc1ccccc1C(=O)NCC(=O)NNC(=O)c1cccc(Cl)c1	-2	·	-2	-2	2
COc1cccc(OC)c1-c1nn2c(-c3cc(-c4ccccc4)n[nH]3)nnc2s1	36*	-8	7	-5	11
Cc1ccc(Cl)c(OCC(=O)Nc2ccc3c(c2)OCCO3)c1	9.0*	-4	-9	11	1
CCCNC(=O)C1(CC2CC(c3ccccc3)=NO2)CCN(C(=O)C2CCCC2)CC1 (centres undefined)	-1	·	-8	9	-19
O=C1C(c2ccccc2)=NCCN1C(c1ccc(F)cc1)c1nc2ccccc2[nH]1 (centres undefined)	·	·	·	·	0
Cc1ccc(NC(=O)Nc2ccc3c(c2)N(C)C(=O)CS3)nc1	9.4*	2	-5	10	-2
Cc1ccc2nc(N(CCCN(C)C)C(=O)COc3ccc(Cl)cc3)sc2c1	8.8*	0	5	-5	15
CC(C)(C)N(Cc1ccccc1)C(=O)COC(=O)C1=NN(c2ccccc2)C(=O)CC1	-3	·	2	-5	-11
COc1ccccc1CCNC(=O)CCn1nc(C)c2c(C)n(-c3ccccc3)nc2c1=O	-1	·	-6	4	-11
CCOc1ccc(S(=O)(=O)Nc2ccc(F)cc2)c(C)c1C	8.8*	-10	-2	4	7
O=C(COc1ccccc1)N(Cc1ccccc1)c1nc(-c2ccccc2)cs1	21*	-6	3	11	-6
CCNc1nc(NC(C)CC)nc(Oc2ccc(OCC)nn2)n1 (centres undefined)	-1	-4	-10	6	4
FC(F)(F)c1nc2ccccc2nc1N/N=C/c1c(Cl)cccc1Cl	8.3*	3	1	-9	0
C/C(N)=C(/C#N)C(=O)COC(=O)c1cc(-c2ccc(Br)cc2)nc2ccccc12	8.4*!	9	9	24	-9
CCC(C)(C)NC(=O)C1CC(=O)N(CCc2ccc(F)cc2)C1 (centres undefined)	1	·	5	-2	1
CC(C)(C)OC(=O)N1CCC(NC(=O)c2[nH]cnc2C(=O)Nc2ccccc2F)CC1	8.3*	·	12	8	8
SMILES	MC4R ag barr	TLR4 MyD88 comp	TLR9-MyD88 block	MC4R antagonist	NOD2-RIPK2 inh
COc1cc(-c2cc(C(=O)Nc3ccccc3N3CCOCC3)c3ccccc3n2)cc(OC)c1OC	1	6	-5	6	4
CCCc1nn(C)c(C(=O)Nc2ccc3ccccc3c2)c1Cl	9.4*	5	3	14	-5
CCCCCCCN(C(=O)CCl)c1cccc(C)c1	9.0*	9	-2	4	-6
O=C1NC(=O)C2(CCCC2C(=O)O)N1 (centres undefined)	-1	·	0	7	-21
CC(C)(C)OC(=O)N1CCC(NC(=O)c2[nH]cnc2C(=O)Nc2ccccc2)CC1	8.5*	·	6	3	-23
Cc1cccc(NC(=O)NC(C)CCc2ccccc2)c1 (centres undefined)	0	-10	3	20	4
O=C(NC(c1ccc(F)cc1)c1ccc2ccccc2n1)C1CCN(CCOc2ccc(Cl)cc2)CC1 (centres undefined)	8	·	·	6	-7
O=C(c1cccs1)c1no[n+]([O-])c1C(=O)c1cccs1	17*	-7	-3	5	-5
COC(=O)C1CCN(S(=O)(=O)c2c[nH]c(=O)[nH]c2=O)CC1	-1	·	-3	-2	-9
CC1(c2ccccc2)NC(=O)N(CC(=O)N2CCN(S(=O)(=O)c3cccs3)CC2)C1=O (centres undefined)	-4	·	4	-5	-2
CCOc1ccc2nc(SCC(=O)NNC(=O)c3ccco3)c(C)cc2c1	-1	·	-15	0	1
CC(C)Cn1c([N+](=O)[O-])nc2c1c(=O)[nH]c(=O)n2C	0	·	1	17	5
CCOc1ccc(C(=O)Nc2nc(C)c(C(=O)OC)s2)cc1	8.3*	·	·	11	-2
COc1ccc(NC(=O)CCNS(=O)(=O)c2ccc(Cl)c([N+](=O)[O-])c2)cc1S(N)(=O)=O	0	·	-10	1	-8
CCC(CC)C(=O)Nc1cc(Cl)ccc1C	·	-1	·	·	·
COc1ccc(NC(=O)c2ccc3ccccc3c2)cc1	8.8*	·	-3	10	-16
CN1CCC(=NNC(=O)CSc2ccc(Cl)cc2)CC1	-3	8	3	-4	2
Cc1ccc(-n2nc3c(=O)n(CCCC(=O)NCc4ccccc4Cl)nc(C)c3c2C)cc1	-3	·	-7	9	-5
COc1ccc(NC(=O)Nc2ccccc2C)c(OC)c1	-1	14	0	4	-5
Cc1ccc(NC(=O)C=NOCC(=O)Nc2cc(C)cc(C)c2)cc1	4	·	-3	-4	-1
O=C(CCC(=O)OCc1ccc(C(=O)Oc2ccc(Cl)cc2)cc1)Nc1ccccc1	9.6*	-14	-2	1	3
O=C(Nc1ccc(N2CCN(c3ncccc3C(F)(F)F)CC2)nc1)c1cccs1	9.6*	·	-4	3	6
COc1cc(C(=O)Nc2nc3ccc(S(C)(=O)=O)cc3s2)cc(OC)c1C	19*	·	-12	7	-11
c1ccc(C(c2ccccn2)c2ccccn2)cc1	-1	5	-2	8	-13
